Where a chain is given by its changes, count along the chain named.
What was measured:
Conditions in all cases: stereoisomer not certain
[1] = tested on: T1, O56A4 I247V
T1 sequence (whole entry): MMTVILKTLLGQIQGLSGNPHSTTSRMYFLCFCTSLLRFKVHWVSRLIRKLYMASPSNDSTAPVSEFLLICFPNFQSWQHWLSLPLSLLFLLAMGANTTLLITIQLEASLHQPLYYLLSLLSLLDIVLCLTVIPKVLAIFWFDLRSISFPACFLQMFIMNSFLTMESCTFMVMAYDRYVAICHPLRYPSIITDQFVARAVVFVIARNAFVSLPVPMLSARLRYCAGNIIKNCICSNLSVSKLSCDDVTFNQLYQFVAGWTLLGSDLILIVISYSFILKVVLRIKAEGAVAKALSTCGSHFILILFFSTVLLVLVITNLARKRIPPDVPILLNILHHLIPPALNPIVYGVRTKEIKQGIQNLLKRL
Method in brief: (§1)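 Each entry records the cell line, G-protein, co-transfected protein and tags used. Methods varied with the source, often transient luciferase assays in mammalian cell lines. A receptor–molecule pair is called responsive (active) if the original authors judged its signal statistically different from baseline and non-responsive (inactive) otherwise.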

[2] = tested on: T2, O56A4
T2 sequence (whole entry): T1 sequence (whole entry) with V247I
Method in brief: as §1

[3] = tested on: T3, O56A5 V104L
T3 sequence (whole entry): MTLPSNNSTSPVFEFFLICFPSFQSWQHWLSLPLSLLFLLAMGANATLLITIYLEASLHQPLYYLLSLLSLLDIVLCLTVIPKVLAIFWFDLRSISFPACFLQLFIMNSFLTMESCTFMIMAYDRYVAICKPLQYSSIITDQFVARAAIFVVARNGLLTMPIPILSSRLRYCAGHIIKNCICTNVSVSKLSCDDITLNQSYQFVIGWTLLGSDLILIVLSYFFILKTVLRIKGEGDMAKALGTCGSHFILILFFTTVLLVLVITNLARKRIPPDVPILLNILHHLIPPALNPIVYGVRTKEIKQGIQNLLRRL
Method in brief: as §1

[4] = tested on: T4, O56B1 C106R L214F
T4 sequence (whole entry): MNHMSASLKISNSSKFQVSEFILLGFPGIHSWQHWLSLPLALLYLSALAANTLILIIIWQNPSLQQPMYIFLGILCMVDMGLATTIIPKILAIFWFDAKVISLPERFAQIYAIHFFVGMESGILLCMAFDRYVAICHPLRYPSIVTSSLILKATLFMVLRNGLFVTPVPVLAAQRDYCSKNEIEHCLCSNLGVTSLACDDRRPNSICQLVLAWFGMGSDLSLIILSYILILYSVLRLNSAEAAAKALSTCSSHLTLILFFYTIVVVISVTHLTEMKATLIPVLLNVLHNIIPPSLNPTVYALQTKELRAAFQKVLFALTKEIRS
Method in brief: as §1

[5] = tested on: T5, O56B1 L214F
T5 sequence (whole entry): T4 sequence (whole entry) with R106C
Method in brief: as §1

[6] = tested on: T6, O56B4
T6 sequence (whole entry): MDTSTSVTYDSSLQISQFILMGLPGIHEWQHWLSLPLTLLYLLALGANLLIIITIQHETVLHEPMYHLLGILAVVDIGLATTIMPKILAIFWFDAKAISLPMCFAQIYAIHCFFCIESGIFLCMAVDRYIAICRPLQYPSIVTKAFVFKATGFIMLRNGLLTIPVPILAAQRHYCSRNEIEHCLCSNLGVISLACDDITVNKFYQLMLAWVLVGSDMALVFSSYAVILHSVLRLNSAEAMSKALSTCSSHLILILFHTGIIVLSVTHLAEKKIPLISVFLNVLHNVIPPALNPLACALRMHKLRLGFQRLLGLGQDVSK
Method in brief: as §1

[7] = tested on: T7, O5AC2
T7 sequence (whole entry): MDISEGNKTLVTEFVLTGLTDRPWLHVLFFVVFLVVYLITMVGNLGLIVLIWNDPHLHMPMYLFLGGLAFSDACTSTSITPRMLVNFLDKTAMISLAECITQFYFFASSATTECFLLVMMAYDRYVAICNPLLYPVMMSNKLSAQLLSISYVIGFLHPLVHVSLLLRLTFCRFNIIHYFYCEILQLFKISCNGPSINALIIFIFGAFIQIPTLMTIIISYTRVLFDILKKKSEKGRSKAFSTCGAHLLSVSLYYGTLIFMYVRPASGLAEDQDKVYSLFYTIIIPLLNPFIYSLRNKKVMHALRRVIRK
Method in brief: as §1

[8] = tested on: T8, O5AK2 M92I
T8 sequence (whole entry): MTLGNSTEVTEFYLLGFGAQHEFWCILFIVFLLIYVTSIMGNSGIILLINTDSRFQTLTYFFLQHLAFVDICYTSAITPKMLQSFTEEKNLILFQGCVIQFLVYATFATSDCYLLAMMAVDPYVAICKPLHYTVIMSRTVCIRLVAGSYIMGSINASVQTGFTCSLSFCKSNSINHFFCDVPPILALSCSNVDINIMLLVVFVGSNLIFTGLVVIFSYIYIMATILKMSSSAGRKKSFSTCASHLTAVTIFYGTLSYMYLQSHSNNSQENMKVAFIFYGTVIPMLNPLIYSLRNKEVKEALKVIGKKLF
Method in brief: as §1

[9] = tested on: T9, O5AN1 C142Y L289F
T9 sequence (whole entry): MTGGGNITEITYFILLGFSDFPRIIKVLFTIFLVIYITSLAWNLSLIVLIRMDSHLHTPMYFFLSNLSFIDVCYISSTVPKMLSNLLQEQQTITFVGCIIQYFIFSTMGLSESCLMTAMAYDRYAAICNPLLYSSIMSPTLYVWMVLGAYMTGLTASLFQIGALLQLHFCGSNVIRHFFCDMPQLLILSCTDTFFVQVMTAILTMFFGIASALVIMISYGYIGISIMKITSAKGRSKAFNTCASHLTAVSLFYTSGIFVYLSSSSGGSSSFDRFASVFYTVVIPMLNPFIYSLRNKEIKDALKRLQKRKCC
Method in brief: as §1

[10] = tested on: T10, O5AN1 L289F
T10 sequence (whole entry): T9 sequence (whole entry) with Y142C
Method in brief: as §1

[11] = tested on: T11, O5AP2 A105T
T11 sequence (whole entry): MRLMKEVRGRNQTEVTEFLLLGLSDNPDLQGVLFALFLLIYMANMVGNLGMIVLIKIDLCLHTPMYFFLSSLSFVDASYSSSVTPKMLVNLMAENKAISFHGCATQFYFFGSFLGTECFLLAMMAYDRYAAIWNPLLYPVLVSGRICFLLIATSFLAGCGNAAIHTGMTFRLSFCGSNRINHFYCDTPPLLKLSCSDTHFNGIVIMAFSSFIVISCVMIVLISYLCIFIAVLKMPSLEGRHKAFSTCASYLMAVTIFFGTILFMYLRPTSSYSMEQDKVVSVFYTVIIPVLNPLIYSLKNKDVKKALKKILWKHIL
Method in brief: as §1

[12] = tested on: T12, O5AU1
T12 sequence (whole entry): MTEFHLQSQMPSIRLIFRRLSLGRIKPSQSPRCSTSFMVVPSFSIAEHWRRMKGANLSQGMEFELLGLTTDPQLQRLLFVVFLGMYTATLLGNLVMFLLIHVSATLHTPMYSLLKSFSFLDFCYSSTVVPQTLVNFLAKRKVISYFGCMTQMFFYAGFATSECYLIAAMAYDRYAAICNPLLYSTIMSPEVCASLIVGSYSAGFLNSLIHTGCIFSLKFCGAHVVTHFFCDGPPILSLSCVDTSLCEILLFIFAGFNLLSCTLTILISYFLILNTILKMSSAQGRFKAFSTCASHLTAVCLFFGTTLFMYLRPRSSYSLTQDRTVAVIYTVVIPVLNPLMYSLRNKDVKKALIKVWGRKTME
Method in brief: as §1

[13] = tested on: T13, O5H14
T13 sequence (whole entry): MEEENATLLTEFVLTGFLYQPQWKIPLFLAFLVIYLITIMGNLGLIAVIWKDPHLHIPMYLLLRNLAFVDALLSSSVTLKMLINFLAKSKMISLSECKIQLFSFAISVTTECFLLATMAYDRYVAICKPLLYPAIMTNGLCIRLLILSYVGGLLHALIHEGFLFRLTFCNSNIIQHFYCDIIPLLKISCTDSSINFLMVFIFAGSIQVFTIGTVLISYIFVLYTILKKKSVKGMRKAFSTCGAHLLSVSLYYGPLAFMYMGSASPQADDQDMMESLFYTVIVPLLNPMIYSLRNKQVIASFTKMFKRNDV
Method in brief: as §1

[14] = tested on: T14, O5H15 V108I S148T T167S
T14 sequence (whole entry): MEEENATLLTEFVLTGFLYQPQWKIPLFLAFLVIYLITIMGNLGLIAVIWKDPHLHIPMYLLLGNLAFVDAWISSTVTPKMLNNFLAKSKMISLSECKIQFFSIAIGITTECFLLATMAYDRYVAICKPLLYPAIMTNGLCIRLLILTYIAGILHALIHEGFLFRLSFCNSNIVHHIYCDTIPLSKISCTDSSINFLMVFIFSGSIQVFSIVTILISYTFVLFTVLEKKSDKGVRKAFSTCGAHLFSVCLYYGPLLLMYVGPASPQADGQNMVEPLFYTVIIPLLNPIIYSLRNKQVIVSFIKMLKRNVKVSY
Method in brief: as §1

[15] = tested on: T15, O6C65 T222A
T15 sequence (whole entry): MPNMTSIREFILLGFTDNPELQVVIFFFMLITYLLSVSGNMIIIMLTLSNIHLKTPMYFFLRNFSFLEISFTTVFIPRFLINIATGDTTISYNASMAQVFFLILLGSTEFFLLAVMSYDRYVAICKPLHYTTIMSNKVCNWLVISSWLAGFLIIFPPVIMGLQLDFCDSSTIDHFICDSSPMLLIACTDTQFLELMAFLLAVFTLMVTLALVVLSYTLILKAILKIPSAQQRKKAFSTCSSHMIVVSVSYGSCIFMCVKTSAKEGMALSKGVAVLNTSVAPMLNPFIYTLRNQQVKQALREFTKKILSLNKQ
Method in brief: as §1

[16] = tested on: T16, O6C70 L181P
T16 sequence (whole entry): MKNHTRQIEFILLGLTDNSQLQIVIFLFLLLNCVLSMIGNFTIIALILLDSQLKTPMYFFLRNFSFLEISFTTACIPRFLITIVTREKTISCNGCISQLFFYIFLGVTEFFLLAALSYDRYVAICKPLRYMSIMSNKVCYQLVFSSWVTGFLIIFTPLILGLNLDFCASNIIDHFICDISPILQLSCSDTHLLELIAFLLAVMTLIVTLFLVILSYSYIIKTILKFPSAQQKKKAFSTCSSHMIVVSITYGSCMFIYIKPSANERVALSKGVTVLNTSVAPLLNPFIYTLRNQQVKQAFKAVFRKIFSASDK
Method in brief: as §1

[17] = tested on: T17, O7E24 S193F P242S
T17 sequence (whole entry): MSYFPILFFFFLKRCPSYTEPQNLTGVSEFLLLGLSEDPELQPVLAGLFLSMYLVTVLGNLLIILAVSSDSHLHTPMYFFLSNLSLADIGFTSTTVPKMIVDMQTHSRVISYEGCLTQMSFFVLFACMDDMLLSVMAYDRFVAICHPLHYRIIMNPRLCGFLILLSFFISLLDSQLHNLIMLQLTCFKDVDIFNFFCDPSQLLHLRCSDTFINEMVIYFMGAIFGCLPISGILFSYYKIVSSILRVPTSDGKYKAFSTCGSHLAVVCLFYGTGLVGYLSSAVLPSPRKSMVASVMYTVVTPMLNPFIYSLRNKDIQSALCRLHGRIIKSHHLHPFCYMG
Method in brief: as §1

[18] = tested on: T18, O7E24
T18 sequence (whole entry): T17 sequence (whole entry) with F193S
Method in brief: as §1

[19] = target: T19, OR10A2 (Homo sapiens) (UniProt Q9H208)
T19 sequence (whole entry): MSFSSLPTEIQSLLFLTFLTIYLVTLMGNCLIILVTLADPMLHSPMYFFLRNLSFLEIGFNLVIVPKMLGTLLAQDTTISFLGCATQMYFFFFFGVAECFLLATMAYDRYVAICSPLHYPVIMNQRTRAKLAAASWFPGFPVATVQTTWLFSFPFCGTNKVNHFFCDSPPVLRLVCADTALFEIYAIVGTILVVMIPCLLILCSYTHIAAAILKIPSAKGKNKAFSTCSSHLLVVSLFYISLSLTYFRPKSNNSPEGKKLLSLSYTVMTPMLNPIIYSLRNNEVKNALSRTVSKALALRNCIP
Method in brief: as §1

[20] = tested on: T20, O5AN1
T20 sequence (whole entry): T9 sequence (whole entry) with K26T, Y142C, F159S, C190S, Q197R, V214I, Y221S, F289L, K309R
Method in brief: as §1

Measured: odorant receptor agonist call

CC1=C(O)C(=O)OC1C (configuration not stated)
not listed: [20]
inactive: all other assays above

CCCCCCCCCCCCCC(C)=O
inactive: [20]

CCC1OC(=O)C(O)=C1C (configuration not stated)
not listed: [20]
inactive: all other assays above

O=C1CCCCCCC=CCCCCCCC1
active: [20]

CC(=O)c1c(C)c([N+](=O)[O-])c(C(C)(C)C)c([N+](=O)[O-])c1C
active: [20]
inactive: [19]

CC1C(C)(C)C2=C(C(=O)CCC2)C1(C)C (configuration not stated)
inactive: [20]

O=C1CCCCCCCCCCCCCC1
active: [20]

CC1CC=CCCCCCCCCC(=O)C1 (configuration not stated)
active: [20]

O=C1CCCCCCCCC1
inactive: [20]

CCC(S)C(C)CO (configuration not stated)
inactive: [19]

CCC(=O)OCC(C)(C)OC(C)C1CCCC(C)(C)C1 (configuration not stated)
inactive: [20]

CCCCCC(=O)C(C)C(C)=O (configuration not stated)
inactive: [19]

O=C1CCCCCCCCCC1
inactive: [20]

CCCCCC(S)C(C)CO (configuration not stated)
inactive: [19]

CCCCCCC=CCCC=O
not listed: [2] | [20]
inactive: all other assays above

O=C1CCCCCC=CCCCCCCCCO1
inactive: [20]

Cc1cnc(C)c(C)n1
not listed: [20]
inactive: all other assays above

CC1CCCCCCCCCCCCC(=O)C1 (configuration not stated)
active: [20]
inactive: [19]

O=C1CCCC=CCCCCCCCCCC1
active: [20]

Source: the M2OR odorant receptor database
